Screening results as filed in PubChem.
Sampled rows, rich in hits. Any-hit rate of the full collection: about 2.6%.
E-sel inducer – E-selectin induction in HUVECs, primary screen, imaging, HUVEC, immunofluorescence imaging, single point | P16581 | normalized: neutral wells 0, TNF-alpha wells 100 | activation, % at 7.58 µM | 0.37% of 260,000 active | AID 686992, 2013;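 active = mean E-selectin-positive cell signal at least 10% of the positive control, reached in at least 60% of replicates, without over 20% cell loss; inconclusive = no rule given, readout overlaps actives, possibly toxicity-flagged; inactive = the rest, including those meeting only one limit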
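Test system: HUVEC; input: 3,000 HUVEC/well; measured by: immunofluorescence imaging; read-out: % PE-positive cells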
CFTR F508del cor – F508del CFTR correction, initial screen, CFBE line, single point | CFBE cells, YFP halide quenching; stimulated with forskolin plus potentiator P3; % fluorescence drop versus neutral controls | activity (quench increase), % at 7.58 µM | 0.36% of 350,000 active;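 active = mean added fluorescence quench of at least 8% versus neutral control, with both replicates also reaching 8%; inconclusive = only one of the mean or replicate conditions met; inactive = mean below 8% and not both replicates reaching 8%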;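 also: cells transiently co-express mutant CFTR-F508del with the halide-sensitive YFP; corrector assay measuring rescue of mutant channel to the surface after 24 h compound exposure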
DENV2 CPE rescue – inhibitors of DENV2 cytopathic effect, primary screen, cell-based, plate reader, single concentration | DENV2-infected cells, cytopathic effect rescue | CPE inhibition, % at 9.99 µM | 1.7% of 350,000 active | AID 651640, 2012; in the data active = CPE inhibition above about 20%, passing the limit was not always enough; inconclusive = no clear call, values can overlap the other calls; tested in BHK-21 cells;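 also: 0% = median of neutral control wells and 100% = median of positive control wells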
INS-1E GSIS act – GLuc luminescence reporter in INS-1E cells, primary screen for activators of glucose-dependent secretion of insulin | INS-1E GLuc reporter insulin secretion, 2-3 h | activation, % at 16.6 µM | 0.61% of 370,000 active;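 active = lowest replicate activation of at least 40%, so every replicate reaches that level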;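 also: 0% = median of neutral control wells and 100% = median of IBMX positive control wells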
ERAP1 inh – human ERAP1 aminopeptidase inhibitors, primary screen, biochemical, single point, plate reader; Endoplasmic reticulum aminopeptidase 1 (Homo sapiens), Q9NZ08; recombinant ERAP1, Leu-AMC fluorescence, 60 min; inhibition, % at 10.7 µM; 0.15% of 340,000 active; AID 652197, 2013;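 active = mean replicate inhibition of at least 30%, or all replicates individually reaching that 30% level; inactive = mean below 30% and not every replicate reaching it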;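 also: 0% = neutral control wells and 100% = L-leucinethiol positive control wells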
Target sequence (Q9NZ08 whole entry, looked up): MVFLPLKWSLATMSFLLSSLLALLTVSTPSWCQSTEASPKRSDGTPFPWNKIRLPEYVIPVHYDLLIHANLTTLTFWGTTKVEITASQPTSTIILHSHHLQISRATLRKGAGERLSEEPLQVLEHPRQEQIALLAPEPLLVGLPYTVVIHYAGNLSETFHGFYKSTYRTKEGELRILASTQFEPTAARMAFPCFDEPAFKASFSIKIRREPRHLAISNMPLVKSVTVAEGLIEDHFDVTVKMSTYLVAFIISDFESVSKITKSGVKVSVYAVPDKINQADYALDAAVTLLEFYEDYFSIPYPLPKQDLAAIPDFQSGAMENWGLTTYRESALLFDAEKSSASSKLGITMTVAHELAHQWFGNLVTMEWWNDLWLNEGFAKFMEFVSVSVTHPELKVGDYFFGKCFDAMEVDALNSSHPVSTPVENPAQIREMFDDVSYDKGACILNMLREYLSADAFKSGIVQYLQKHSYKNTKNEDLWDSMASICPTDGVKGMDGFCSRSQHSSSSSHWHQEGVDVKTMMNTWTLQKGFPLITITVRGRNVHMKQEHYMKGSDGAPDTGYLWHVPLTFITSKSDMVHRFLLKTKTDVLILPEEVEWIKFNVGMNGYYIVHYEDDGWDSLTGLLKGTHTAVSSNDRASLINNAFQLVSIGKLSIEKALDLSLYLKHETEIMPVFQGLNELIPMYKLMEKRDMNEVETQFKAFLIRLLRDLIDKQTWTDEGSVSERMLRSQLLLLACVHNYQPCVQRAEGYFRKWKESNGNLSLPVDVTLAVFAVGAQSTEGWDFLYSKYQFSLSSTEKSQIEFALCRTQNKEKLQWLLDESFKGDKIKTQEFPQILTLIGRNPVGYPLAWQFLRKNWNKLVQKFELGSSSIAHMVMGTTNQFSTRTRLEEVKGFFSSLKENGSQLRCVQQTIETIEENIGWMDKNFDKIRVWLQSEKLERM
miR-122 sensor – miR-122 Renilla sensor signal increase in Huh7, primary screen, miR-122 inhibitor project, cell-based, single point, plate reader | activation (reporter increase), % at 12.5 µM | 0.3% of 340,000 active | Huh7 miR-122 Renilla luciferase sensor, 48 h; neutral wells = 0, positive control = 100;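 active = mean replicate activation score at least 90 and every replicate individually at or above 90; inconclusive = only one of the two criteria met; inactive = neither criterion met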;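 also: higher luciferase means less miR-122 activity so hits act as miR-122 inhibitors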
Numbers without * were called inactive; [ ] = dose if it differs, or a comment.

Results for C[C@H]1CCCCO[C@@H](CN(C)C(=O)CCCN(C)C)[C@@H](C)CN([C@@H](C)CO)C(=O)c2cc(NS(=O)(=O)c3ccc(F)cc3)ccc2O1 ?
E-sel inducer: 0; CFTR F508del cor: -2; DENV2 CPE rescue: -10; INS-1E GSIS act: -1; ERAP1 inh: 2; miR-122 sensor: 1[16.7 µM]

Results for Cc1ccc(/C=N/NC(=O)c2c(-c3ccccc3)noc2C)c(O)c1 ?
E-sel inducer: 1; CFTR F508del cor: 11*; DENV2 CPE rescue: -1; INS-1E GSIS act: 4; ERAP1 inh: 2; miR-122 sensor: 6

How did CCc1cccc(CC)c1NC(=O)COC(=O)C1(c2ccc(Cl)cc2)CCCC1 do in these assays?
INS-1E GSIS act: -1; miR-122 sensor: 113*

How did Cn1cc(CN(CCCN2CCOCC2)C(=S)Nc2cccc(Cl)c2)c2ccccc21 do in these assays?
CFTR F508del cor: 1; DENV2 CPE rescue: 40*; INS-1E GSIS act: -15; ERAP1 inh: 2; miR-122 sensor: -2

Results for C[C@@H]1CN([C@@H](C)CO)C(=O)c2cc(NS(=O)(=O)c3ccc(F)cc3)ccc2O[C@@H](C)CCCCO[C@@H]1CN(C)C(=O)CCCN(C)C ?
E-sel inducer: 0; CFTR F508del cor: 0; DENV2 CPE rescue: 83*; INS-1E GSIS act: 7; ERAP1 inh: 7; miR-122 sensor: -1[16.7 µM]

What do the screens show for `COc1ccc(COCC23N=C4SCc5ccccc5CN4[C@H](c4ccccc4O2)[C@H]3COC(=O)c2ccccc2)cc1`?
CFTR F508del cor: 2; DENV2 CPE rescue: 32*; ERAP1 inh: 4

What do the screens show for `Cc1ccc(S(=O)(=O)N[C@H](C(=O)OCC(=O)NC(=O)Nc2ccc3c(c2)OCCO3)C(C)C)cc1`?
E-sel inducer: 0; INS-1E GSIS act: -7

How did Cc1noc(C)c1S(=O)(=O)N(C)C[C@H]1OCCCC[C@H](C)Oc2ccc(NC(=O)Nc3ccccc3)cc2C(=O)N([C@H](C)CO)C[C@H]1C do in these assays?
E-sel inducer: 0; CFTR F508del cor: -1; DENV2 CPE rescue: 0; INS-1E GSIS act: -7; ERAP1 inh: 5; miR-122 sensor: 4[16.7 µM]

How did COc1cccc(/C=N/NC(=O)c2c(-c3ccccc3)noc2C)c1O do in these assays?
miR-122 sensor: 3

Results for Nc1ncnc2c1ncn2[C@@H]1O[C@H](CO)[C@@H](O)[C@H]1O ?
E-sel inducer: 0; CFTR F508del cor: 2; DENV2 CPE rescue: 2; ERAP1 inh: 0; miR-122 sensor: -3

Results for C[C@H]1CCCCO[C@H](CN(C)C(=O)CCCN(C)C)[C@@H](C)CN([C@@H](C)CO)C(=O)c2cc(NS(=O)(=O)c3ccc(F)cc3)ccc2O1 ?
E-sel inducer: 0; CFTR F508del cor: 3; DENV2 CPE rescue: 56*; INS-1E GSIS act: -9; ERAP1 inh: -1; miR-122 sensor: 2[16.7 µM]

Results for Cc1ccc(S(=O)(=O)N[C@H](C(=O)OCC(=O)NC(=O)C2CCCCC2)C(C)C)cc1 ?
E-sel inducer: 1; CFTR F508del cor: 12*; DENV2 CPE rescue: inconclusive; INS-1E GSIS act: -16; ERAP1 inh: 0; miR-122 sensor: 5

What do the screens show for `CC1CC(C)CN(C(=O)COC(=O)c2nccnc2N)C1` (stereo unspecified)?
E-sel inducer: 0; CFTR F508del cor: -2; DENV2 CPE rescue: 45*; ERAP1 inh: -21; miR-122 sensor: 0

Results for COc1cccc(CNC(=O)CSc2nc3ccc(C)cc3[nH]2)c1 ?
E-sel inducer: 2; CFTR F508del cor: 8.4*; DENV2 CPE rescue: 6; INS-1E GSIS act: 8; ERAP1 inh: -3; miR-122 sensor: 0

How did CCNC(=O)[C@H]1[C@H](CO)[C@H]2Cn3c(ccc(-c4cccnc4)c3=O)[C@H]2N1Cc1ccccc1 do in these assays?
E-sel inducer: 0; CFTR F508del cor: -4; DENV2 CPE rescue: -5; INS-1E GSIS act: 15; ERAP1 inh: 1; miR-122 sensor: -4[16.7 µM]

Results for O=C(Nc1ccc(Cl)cc1)N(CCCN1CCOCC1)Cc1cccs1 ?
E-sel inducer: 0; CFTR F508del cor: 0; DENV2 CPE rescue: 26*; INS-1E GSIS act: -11; ERAP1 inh: 2; miR-122 sensor: 2

Results for CC1CC(C)CN(C(=O)COC(=O)c2ccc(Cl)nc2)C1 (stereo unspecified) ?
E-sel inducer: 0; CFTR F508del cor: 0; DENV2 CPE rescue: 1; INS-1E GSIS act: 11; ERAP1 inh: -1; miR-122 sensor: -10

What do the screens show for `COc1ccc(COCC23N=C4SCc5ccccc5C(=O)N4[C@H](c4ccccc4O2)[C@H]3COC(=O)c2ccccc2)cc1`?
CFTR F508del cor: -1; DENV2 CPE rescue: 12; ERAP1 inh: -2

Results for Cc1cccc(NC(=S)N(CCCN2CCOCC2)Cc2cn(C)c3ccccc23)c1 ?
INS-1E GSIS act: -18; miR-122 sensor: -3

Results for Cc1noc(C)c1S(=O)(=O)N(C)C[C@@H]1OCCCC[C@@H](C)Oc2ccc(NC(=O)Cc3ccccc3)cc2C(=O)N([C@H](C)CO)C[C@H]1C ?
E-sel inducer: 0; CFTR F508del cor: -3; DENV2 CPE rescue: -6; INS-1E GSIS act: -19; ERAP1 inh: 0; miR-122 sensor: -1[16.7 µM]

How did CO[C@H]1CN(C)C(=O)c2cc(NS(C)(=O)=O)ccc2OC[C@H](C)N(CC2CCCCC2)C[C@H]1C do in these assays?
E-sel inducer: 0; CFTR F508del cor: -2; DENV2 CPE rescue: 3; INS-1E GSIS act: 14; ERAP1 inh: -2; miR-122 sensor: -11[16.7 µM]

How did N#Cc1ncn(C2OC(CO)C(O)C2O)c1N (stereo unspecified) do in these assays?
E-sel inducer: 0; CFTR F508del cor: 10.0*; DENV2 CPE rescue: 5; INS-1E GSIS act: -7; ERAP1 inh: -7

What do the screens show for `CCCNC(=O)C[C@H]1C[C@@H]2c3cc(NS(=O)(=O)c4ccc(OC)cc4)ccc3O[C@@H]2[C@@H](CO)O1`?
E-sel inducer: 0; CFTR F508del cor: 1; DENV2 CPE rescue: -7; INS-1E GSIS act: -7; miR-122 sensor: 3[16.7 µM]

How did CC(C)NC(=O)COC(=O)c1ccc(NS(=O)(=O)c2ccc3c(c2)OCCO3)cc1 do in these assays?
miR-122 sensor: 279.7*

Results for COc1ccc(C#Cc2cccc(-c3nc(C(=O)N[C@@H]4CCN(Cc5ccccc5)C4)cc4c3[C@H](CCO)N(S(=O)C(C)(C)C)C4)c2)cc1OC (stereo partly specified) ?
CFTR F508del cor: -1; DENV2 CPE rescue: -7; ERAP1 inh: -2
